Six compounds from ChEMBL document CHEMBL1144496, “Design, synthesis, and biological evaluation of novel iso-D-2',3'-dideoxy-3'-fluorothianucleoside derivatives” (Bioorg Med Chem, 2007) can be followed below.

In brackets after ≈: the same amount, converted by molar mass. Activity calls are given as the source filed them. The rule behind the calls is not given here.

The test system of data set [1] is Human T-cell leukemia virus type I. As to the kind of experiment: Cytostatic activity against HTLV1 infected human MT4 lymphocyte. It counts as functional. The gist of the method:
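HTLV-1-infected human T-lymphocyte MT4 cells were exposed to compound at concentrations up to 100 μg/mL. Read-out was the 50% cytostatic concentration (CS50).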

For data set [2], the system named is Human immunodeficiency virus 1. As to the kind of experiment: Antiviral activity against HIV1 3B by CPE assay. It counts as functional, organism-based. Conditions: Human immunodeficiency virus 1, 3B.
In the next data set the test system is HeLa. Nature of the data set: Cytotoxicity against human HeLa cells. It counts as cell-based. In outline: (§1)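 Cytotoxicity was assessed on uninfected cells: Vero (African green monkey kidney) and HeLa (human cervical carcinoma). Compounds were tested up to 100 μg/mL, and the value was reported as CC50, the 50% cytotoxic concentration.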
For data set [3], the system named is Encephalomyocarditis virus. As to the kind of experiment: Antiviral activity against encephalomyocarditis virus by CPE assay. It counts as functional, organism-based. To be noted: Cardiovirus A. In outline: (§2)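 Compounds were tested at concentrations up to 100 μg/mL, and antiviral activity was expressed as EC50. For the […] line, the virus was strain […]. Cell hosts named in the work were MT4 (HTLV-1-infected human T-lymphocytes), HeLa and Vero (African green monkey kidney) cells.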

For a further data set, the system named is Coxsackievirus B3. Nature of the data set: Antiviral activity against coxsackie B virus type 3 by CPE assay. To be noted: Enterovirus B. The data set is classed as functional, organism-based.
The subject of data set [4] is Vesicular stomatitis virus. Nature of the data set: Antiviral activity against vesicular stomatitis virus by CPE assay. The data set is classed as functional, organism-based. The gist of the method:
as §2

Another data set concerns Vero. As to the kind of experiment: Cytotoxicity against Vero cells. The data set is classed as cell-based. To be noted: chlorocebus sabaeus. The gist of the method:
as §1

The next data set concerns Human alphaherpesvirus 1. As to the kind of experiment: Antiviral activity against HSV1 by CPE assay. It counts as functional, organism-based. The gist of the method: as §2
Another data set concerns Human alphaherpesvirus 2. Nature of the data set: Antiviral activity against HSV2 by CPE assay. The data set is classed as functional, organism-based. The gist of the method: as §2
The subject of data set [5] is Influenza A virus. It counts as functional, organism-based. To be noted: H1N1.
The test system of data set [6] is Influenza A virus. As to the kind of experiment: Antiviral activity against influenza virus type A H3N2. The data set is classed as functional, organism-based. In outline:
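Influenza A viruses were H1N1 strain Taiwan and H3N2 strain Johannesburg. Compounds were tested for antiviral activity and cytotoxicity at concentrations up to 100 μg/mL.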

The next data set deals with Feline coronavirus. Nature of the data set: Antiviral activity against Feline coronavirus WSU. The data set is classed as functional, organism-based. In outline:
(§3)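 Feline virus strain WSU screened together with influenza A strains; test concentrations went up to 100 μg/mL, with antiviral activity and cytotoxicity both assessed.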

For data set [7], the system named is Feline infectious peritonitis virus. Nature of the data set: Antiviral activity against FIP WSU. The data set is classed as functional. The gist of the method: as §3

Broadly, the EC50 is the concentration needed to bring the measured effect to its halfway point. What is called CC50 is the concentration at which the toxic effect on the cells reaches its halfway point. On to `O=c1ccn([C@@H]2CS[C@H](CO)[C@H]2F)c(=O)[nH]1`, for which the CS50 in [1] was more than 100 µg/mL. In addition, the EC50 (in data set [2]; in data set [3]; in the data set with Coxsackievirus B3; in [4]; in the data set on Human alphaherpesvirus 1; in the data set on Human alphaherpesvirus 2) was more than 100 µg/mL in each case. The CC50 in the data set on HeLa and in the data set on Vero was more than 100 µg/mL throughout. For the same compound, the result (in the data set with Influenza A virus [5]; with Influenza A virus [6]; in the data set with Feline coronavirus; in data set [7]) was inactive.

In the data set with HeLa, `NC(=O)c1ncn([C@@H]2O[C@H](CO)[C@@H](O)[C@H]2O)n1` [RIBAVIRIN] displayed a CC50 of more than 300 µg/mL. Moreover, the EC50 in data set [3] stood at 23.4 µg/mL (≈ 96 µM); in the data set with Coxsackievirus B3, 64.1 µg/mL (≈ 262 µM); in data set [4] it was 10.3 µg/mL (≈ 42.3 µM).

Compound `O=c1[nH]cnc2c1ncn2[C@H]1CC[C@@H](CO)O1` [DIDANOSINE] had a CS50 in data set [1] of more than 100 µg/mL. Moreover, the CC50 in the data set on Vero is more than 10 µg/mL. For the same compound, the figures for the EC50 with Human alphaherpesvirus 1 and in the data set with Human alphaherpesvirus 2 were 0.17 µg/mL (≈ 0.72 µM) and 0.47 µg/mL (≈ 1.99 µM), respectively.

In data set [1], `Nc1ccn([C@@H]2CS[C@H](CO)[C@H]2F)c(=O)n1` returned a CS50 of more than 100 µg/mL. In addition, the EC50 in data set [2] was more than 100 µg/mL; in [3] it was more than 14.5 µg/mL; in the data set with Coxsackievirus B3, more than 14.5 µg/mL; in [4], 9.43 µg/mL (≈ 38.4 µM); in the data set with Human alphaherpesvirus 1, more than 100 µg/mL; with Human alphaherpesvirus 2, more than 100 µg/mL. The CC50 was 14.54 µg/mL (≈ 59.3 µM) with HeLa and more than 100 µg/mL with Vero. In addition, the outcome (in the data set with Influenza A virus [5]; in the data set with Influenza A virus [6]; in the data set on Feline coronavirus; in [7]) was inactive.

With `Cc1cn([C@@H]2CS[C@H](CO)[C@H]2F)c(=O)[nH]c1=O`, in [1], the CS50 was more than 100 µg/mL. Moreover, the EC50 (in data set [2]; in [3]; in the data set on Coxsackievirus B3; in data set [4]; in the data set on Human alphaherpesvirus 1; with Human alphaherpesvirus 2) was more than 100 µg/mL in each case. Further, the CC50 with HeLa and in the data set with Vero was more than 100 µg/mL each time. Besides, the result (with Influenza A virus [5]; in the data set with Influenza A virus [6]; with Feline coronavirus; in [7]) was inactive.

`Nc1ncnc2c1ncn2[C@@H]1CS[C@H](CO)[C@H]1F` returned a CS50 in data set [1] of more than 100 µg/mL. Moreover, the EC50 (in [2]; in [3]; with Coxsackievirus B3; in data set [4]; in the data set on Human alphaherpesvirus 1; in the data set with Human alphaherpesvirus 2) was more than 100 µg/mL each time. Also, the CC50 in the data set on HeLa and with Vero was more than 100 µg/mL in each case. Moreover, the result (in the data set with Influenza A virus [5]; with Influenza A virus [6]; in the data set on Feline coronavirus; in [7]) was inactive.
